Reference: ChEMBL document CHEMBL4257484, “Membrane-active antimicrobial poly(amino-modified alkyl) β-cyclodextrins synthesized via click reactions” (Medchemcomm, 2018)

Legend:
Type in all cases: functional
Staphylococcus aureus [1] = assay: Induction of membrane disruption in methicillin-sensitive Staphylococcus aureus FDA 209P assessed as increase in K+ efflux after 30 mins; conditions: 0.5 h, read-out: ED50 (the source's name)
Outline: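 S. aureus washed twice and suspended at 2 × 10^9 cells per cm3 in 100 mM choline chloride/50 mM Mops-Tris, pH 7.2, then exposed to compound at 37 °C for 30 min. Released K+ was measured in the centrifuged supernatant with a K+-selective electrode. Melittin (10 µM) defined 100% efflux, and ED50 is the concentration giving 50% efflux.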

Staphylococcus aureus [2] = assay: Antibacterial activity against Staphylococcus aureus FDA 209P assessed as decrease in cell viability after 30 mins by colony counting method; conditions: 0.5 h
Outline: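 S. aureus washed twice and suspended at 2 × 10^9 cells per cm3 in 100 mM choline chloride/50 mM Mops-Tris, pH 7.2. Exposed to CD at 37 °C for 30 min. An aliquot was diluted in physiological saline, plated on polypeptone/yeast extract/NaCl agar and incubated overnight at 37 °C. Viability was taken from colony counts; LC50 is the concentration giving 50% viability.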

Staphylococcus aureus [3] = assay: Induction of membrane disruption in methicillin-sensitive Staphylococcus aureus FDA 209P assessed as increase in K+ efflux at 10 uM after 30 mins relative to control
Outline: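 S. aureus suspension (2 × 10^9 cells per cm3, 100 mM choline chloride/50 mM Mops-Tris, pH 7.2) treated with CD at 37 °C for 30 min, then centrifuged. K+ released into the supernatant was read with a K+-selective electrode. Efflux is expressed relative to 10 µM melittin, which sets 100%.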

In the case of CC[C@H](C)[C@H](NC(=O)CN)C(=O)NCC(=O)N[C@@H](C)C(=O)N[C@H](C(=O)N[C@@H](CC(C)C)C(=O)N[C@@H](CCCCN)C(=O)N[C@H](C(=O)N[C@@H](CC(C)C)C(=O)N[C@H](C(=O)N[C@H](C(=O)NCC(=O)N[C@@H](CC(C)C)C(=O)N1CCC[C@H]1C(=O)N[C@@H](C)C(=O)N[C@@H](CC(C)C)C(=O)N[C@H](C(=O)N[C@@H](CO)C(=O)N[C@@H](Cc1c[nH]c2ccccc12)C(=O)N[C@H](C(=O)N[C@@H](CCCCN)C(=O)N[C@@H](CCCNC(=N)N)C(=O)N[C@@H](CCCCN)C(=O)N[C@@H](CCCNC(=N)N)C(=O)N[C@@H](CCC(N)=O)C(=O)N[C@@H](CCC(N)=O)C(N)=O)[C@@H](C)CC)[C@@H](C)CC)[C@@H](C)O)[C@@H](C)O)C(C)C)C(C)C [MELITTIN], the EC50 (Staphylococcus aureus [1]) is reported as 200 to 500 nM, the LC50 (Staphylococcus aureus [2]) is reported as 200 to 500 nM and the Activity (Staphylococcus aureus [3]) is reported as 100%.
